Assay results published in ChEMBL document CHEMBL1140208, “Selectivity and mechanism of action of a growth factor receptor-bound protein 2 SRC homology 2 domain binding antagonist” (J Med Chem, 2008).
pIC50: −log10 of the molar value. The source made the active and inactive calls. The rule behind the calls is not given here.

Legend:
[1] = Selectivity ratio for streptavidin-coupled biotin-labeled Shc-SH2 to streptavidin-coupled biotin-labeled Grb2-SH2
Method in brief: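 Ratio of Shc-SH2 to Grb2-SH2 steady-state affinities, both measured by SPR on Neutravidin-captured biotinylated SH2 domains (Biacore T100, 25°C, PBS pH 7.4, inhibitors 1.25–1500 nM, 1:1 fit).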

MDCK = assay: Inhibition of HGF-induced MDCK cell migration assessed as reduction in actin bundle reorganization and membrane extension at 1 uM after 6 hrs by DAPI staining; type: functional, cell-based; details: Canis lupus familiaris
Method in brief: (§1)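 Cells in chamber slides serum-deprived ± 1 μM compound for 24 h, monolayer scratched with pipet tip, then incubated ± HGF 50 ng/ml (6 h) before fixation and permeabilization. Blocked with 5% BSA, stained overnight at 4°C with Alexa488-phalloidin for F-actin, nuclei counterstained with DAPI; lamellipodia at wound edge imaged by epifluorescence videomicroscopy.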

PC-3M [2] = assay: Inhibition of HGF-induced human PC3M cell migration assessed as reduction in actin bundle reorganization and membrane extension at 1 uM after 6 hrs by DAPI staining; type: functional, cell-based; method in brief: as §1
[3] = molecular target: Serine/threonine-protein kinase PAK 1 (Homo sapiens) (UniProt Q13153); assay: Inhibition of HGF-stimulated PAK1 activation in human PC3M cells at 1 uM after 16 hrs by immunoblot analysis; type: cell-based
Chain of Serine/threonine-protein kinase PAK 1 (Homo sapiens) (Q13153 whole entry): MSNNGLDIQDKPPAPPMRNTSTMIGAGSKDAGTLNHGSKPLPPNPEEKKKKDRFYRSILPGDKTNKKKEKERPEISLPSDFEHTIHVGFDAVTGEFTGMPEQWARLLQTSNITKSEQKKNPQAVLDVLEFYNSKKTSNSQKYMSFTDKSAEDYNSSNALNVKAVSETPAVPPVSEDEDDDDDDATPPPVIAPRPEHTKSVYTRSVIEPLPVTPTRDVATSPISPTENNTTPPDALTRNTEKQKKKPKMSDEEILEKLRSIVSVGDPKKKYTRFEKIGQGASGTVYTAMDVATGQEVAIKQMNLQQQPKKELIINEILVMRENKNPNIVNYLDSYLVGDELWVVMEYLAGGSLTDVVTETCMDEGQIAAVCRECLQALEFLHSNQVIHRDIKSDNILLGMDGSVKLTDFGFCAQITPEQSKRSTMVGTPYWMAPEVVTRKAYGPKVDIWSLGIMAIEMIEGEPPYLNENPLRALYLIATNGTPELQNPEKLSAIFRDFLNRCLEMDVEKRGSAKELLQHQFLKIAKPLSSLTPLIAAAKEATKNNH
Method in brief: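 PC3M cells serum-deprived and treated 16 h with 1 μM compound or left untreated, then stimulated briefly with HGF (50 ng/mL) for various times. Lysates probed by immunoblot with anti-phospho-PAK1; anti-PAK1 served as loading control.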

[4] = molecular target: Serine/threonine-protein kinase PAK 1 (Homo sapiens) (UniProt Q13153); assay: Decrease in HGF-stimulated PAK1 nuclear translocation in human PC3M cells at 1 uM after 16 hrs by immunoblot analysis; type: cell-based
Method in brief: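 PC3M cells treated with compound for 16 h; nuclear extracts prepared with high-salt buffer. PAK1 detected by SDS-PAGE and anti-PAK1 immunoblot, with anti-CREB immunoblot alongside.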

[5] = molecular target: Growth factor receptor-bound protein 2 (Homo sapiens) (UniProt P62993); assay: Binding affinity to human recombinant HGF-stimulated Grb2-SH3 in human SK-LMS1 cells assessed as presence of associated protein Sos1 at 3 uM by immunoblot analysis; type: cell-based
Chain of Growth factor receptor-bound protein 2 (Homo sapiens) (P62993 whole entry, looked up): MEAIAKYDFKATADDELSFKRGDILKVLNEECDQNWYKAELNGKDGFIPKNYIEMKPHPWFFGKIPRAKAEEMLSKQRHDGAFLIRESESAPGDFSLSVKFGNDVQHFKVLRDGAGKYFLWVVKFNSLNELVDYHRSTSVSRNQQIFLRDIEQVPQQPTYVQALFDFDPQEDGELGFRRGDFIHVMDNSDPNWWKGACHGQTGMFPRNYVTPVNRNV

[6] = molecular target: Growth factor receptor-bound protein 2 (Homo sapiens) (UniProt P62993); assay: Binding affinity to human recombinant HGF-stimulated Grb2-SH3 in human SK-LMS1 cells assessed as presence of associated protein Gab1 at 3 uM by immunoblot analysis; type: cell-based
[7] = molecular target: Growth factor receptor-bound protein 2 (Homo sapiens) (UniProt P62993); assay: Binding affinity to human recombinant HGF-stimulated Grb2-SH3 in human SK-LMS1 cells assessed as presence of associated protein Nck2 at 3 uM by immunoblot analysis; type: cell-based
[8] = molecular target: Growth factor receptor-bound protein 2 (Homo sapiens) (UniProt P62993); assay: Binding affinity to human recombinant HGF-stimulated Grb2-SH2 in human SK-LMS1 cells at 3 uM by immunoblot analysis; type: cell-based
Method in brief: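 SK-LMS-1 cells serum-deprived 16 h, stimulated with recombinant human HGF 25 ng/ml for 20 min, lysed in cold non-ionic detergent buffer. Biotinylated ligand (3 μM) added to lysate, 1 h on ice; streptavidin beads added, 1 h at 4°C. Beads washed five times with lysis buffer at 150–500 mM NaCl; bound Grb2 detected by SDS-PAGE and anti-Grb2 immunoblot.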

[9] = (§2) Antimotility activity in human PC3M cells assessed as inhibition of HGF-stimulated cell migration after 24 hrs by Boyden chamber assay; type: functional, cell-based; details: PC-3M
Method in brief: (§3)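 PC3M cells pretreated with compound 24 h, seeded 200,000 per modified Boyden chamber; migration stimulated with recombinant human HGF 50 ng/ml. Migrated cells counted by light microscopy in four fields (1 × 1.4 mm) per well, triplicate wells per condition; expressed as percent maximum, mean ± standard deviation; dose-response analysis.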

[10] = molecular target: Growth factor receptor-bound protein 2 (Homo sapiens) (UniProt P62993); assay: Binding affinity to human recombinant HGF-stimulated Grb2-SH3 in human SK-LMS1 cells assessed as presence of associated protein Nck1 at 3 uM by immunoblot analysis; type: cell-based
PC-3M [11] = assay: as §2; type: functional, cell-based; method in brief: as §3

Q: Which Ratio [1] does the source give for `NC(=O)C[C@H](NC(=O)C1(NC(=O)[C@H](Cc2ccc(C(C(=O)O)C(=O)O)cc2)NC(=O)C(=O)O)CCCCC1)C(=O)NCCCc1cccc2c(O)cccc12` here?
A: Its Ratio is 101.

Q: Which results are given for `NC(=O)C[C@H](NC(=O)C1(NC(=O)[C@H](Cc2ccc(C(C(=O)O)C(=O)O)cc2)NC(=O)C(=O)O)CCCCC1)C(=O)NCCCc1cccc2ccccc12`?
A: Activity (MDCK): Active; Activity (PC-3M [2]): Active; Activity [3]: Active; Activity [4]: Active; Ratio [1]: 65

Q: What does the source list for `NC(=O)C[C@H](NC(=O)C1(NC(=O)[C@H](Cc2ccc(C(C(=O)O)C(=O)O)cc2)NC(=O)C(=O)O)CCCCC1)C(=O)NCCCc1cccc2c(OC(=O)CCCCCNC(=O)CCCC[C@@H]3SC[C@@H]4NC(=O)N[C@@H]43)cccc12`?
A: Activity [5]: Active; Activity [6]: Active; Activity [7]: Active; Activity [8]: Active; pIC50 [9]: 7.85; Activity [10]: Active

Q: With `NC(=O)C[C@H](NC(=O)C1(NC(=O)[C@H](Cc2ccc(O)cc2)NC(=O)C(=O)O)CCCCC1)C(=O)NCCCc1cccc2c(OC(=O)CCCCCNC(=O)CCCC[C@@H]3SC[C@@H]4NC(=O)N[C@@H]43)cccc12` as the molecule, how does the Activity [8] read?
A: Its Activity is “inactive”.

Q: And the Activity (PC-3M [11])?
A: Its Activity is “inactive”.
